Key:
Huh7.5 cells = experiment: Cell viability in parental Huh7.5 cells by MTS assay; assay type: cell-based; details: 100 μM, 42 h
In short: (§1)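 Cytotoxicity was run in parallel with the HCV replicon assays, using parental Huh7.5 cells at 37 °C and 5% CO2. Cells were seeded at 1 × 10^4 cells/well and exposed 8 h later to test compound at 100 μM or to matching DMSO for 42 h. Viability was read by the colorimetric MTS assay.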

[1] = test system: HCV RNA replication of genotype 2a (Huh7.5-FGR-JC1-Rluc2A); experiment: HCV 2a replicon luciferase reporter assay; assay type: cell-based, Hepatitis C virus genotype 2a; details: Huh7.5-FGR-JC1-Rluc2A cells, 100 μM, 42 h
[2] = test system: HCV RNA replication of genotype 1b (Huh7/Rep-Feo1b); experiment: HCV 1b replicon luciferase reporter assay; assay type: cell-based, Hepatitis C virus genotype 1b; details: Huh7/Rep-Feo1b cells, 100 μM, 42 h
[3] = target: intracellular HCV NS5B RdRp activity (Hepatitis C virus genotype 1b, UniProt P26663); experiment: BHK-NS5B-FRLuc reporter: intracellular NS5B RdRp activity; assay type: cell-based; details: 100 μM, 42 h, percent of DMSO controls
intracellular HCV NS5B RdRp activity, sequence (P26663 2420-3010): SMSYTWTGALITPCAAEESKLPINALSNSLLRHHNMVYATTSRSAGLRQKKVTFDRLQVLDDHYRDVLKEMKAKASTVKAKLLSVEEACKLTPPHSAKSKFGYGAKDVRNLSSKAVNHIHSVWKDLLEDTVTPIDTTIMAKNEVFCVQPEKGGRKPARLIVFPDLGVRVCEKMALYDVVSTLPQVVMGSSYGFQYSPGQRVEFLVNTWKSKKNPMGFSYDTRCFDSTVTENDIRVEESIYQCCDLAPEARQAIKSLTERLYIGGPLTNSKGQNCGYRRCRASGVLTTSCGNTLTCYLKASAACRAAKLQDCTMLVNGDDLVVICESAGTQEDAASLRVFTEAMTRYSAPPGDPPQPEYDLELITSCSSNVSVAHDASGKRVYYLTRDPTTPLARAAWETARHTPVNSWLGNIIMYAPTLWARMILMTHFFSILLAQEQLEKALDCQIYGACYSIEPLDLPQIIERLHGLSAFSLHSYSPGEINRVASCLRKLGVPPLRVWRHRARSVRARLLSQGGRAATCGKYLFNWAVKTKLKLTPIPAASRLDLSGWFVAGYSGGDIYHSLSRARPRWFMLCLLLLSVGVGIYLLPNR
In short: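 BHK cells stably expressing NS5B and carrying a bicistronic (+)FLuc-(−)UTR-RLuc reporter were grown in DMEM with 10% FBS, antibiotic-antimycotic, nonessential amino acids, 1 mg/mL G418 and […] at 37 °C and 5% CO2. Cells were seeded at 1 × 10^4 cells/well and dosed 8 h later with 100 μM test compound. Cells were lysed 42 h after treatment and read by dual luciferase. Activity is the percent reduction in RLuc/FLuc versus DMSO controls.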

[4] = test system: BHK-NS5B-FRLuc reporter cells; assay type: cell-based; details: 100 μM, 42 h, firefly luciferase versus DMSO controls
[5] = Cell viability in parental Huh7.5 cells by MTS assay; assay type: cell-based; details: human, parental Huh7.5 cells, Huh7.5 Cytotoxicity (%)
In short: as §1

Row | Compound | Huh7.5 Cytotoxicity (%) (Huh7.5 cells) | 2a Replicon reporter Inhibition (%) [1] | 1b Replicon reporter Inhibition (%) [2] | BHK-NS5B FR Luc Inhibition (%) [3] | BHK-NS5B FR Luc Cytotoxicity (%) [4] [%] | cytotoxicity at 42 h, 100 µM [5] [%]
1 | 2-[[5-(4-Fluorophenyl)-1,3,4-thiadiazol-2-yl]imino]-5-(2,6-dimethoxybenzylidene)-1,3-thiazolidin-4-one [Compound 17] | 13.9 ± 1.6 | 50.4 ± 5.2% | 51.2 ± 6.3% | 7.0 ± 1.8% |  | 
2 | 2-[[5-(4-Fluorophenyl)-1,3,4-thiadiazol-2-yl]imino]-5-(4-nitrobenzylidene)-1,3-thiazolidin-4-one [Compound 16] | 63.0 ± 4.4 | 93.2 ±1.7% | 87.7 ± 1.4% | no inhibition and n.i | 73.7 ± 8.6 | 
3 | Nc1nnc(-c2ccc(F)cc2)s1 [Compound 3, 2-Amino-5-(4-fluorophenyl)-1,3,4-thiadiazole] |  |  |  |  | 0.0 | 
4 | Nc1nnc(-c2ccc(Cl)cc2)s1 [Compound 4, 2-Amino-5-(4-chlorophenyl)-1,3,4-thiadiazole] |  |  |  | did not inhibit and n.i. |  | 
5 | O=C(CCl)Nc1nnc(-c2ccc(F)cc2)s1 [Compound 5, 2-Chloro-N-[5-(4-fluorophenyl)-1,3,4-thiadiazol-2-yl]acet-amide] |  | near complete inhibition | near complete inhibition |  |  | > 70
6 | O=C(CCl)Nc1nnc(-c2ccc(Cl)cc2)s1 [Compound 6, 2-Chloro-N-[5-(4-chlorophenyl)-1,3,4-thiadiazol-2-yl]acet-amide] |  | near complete inhibition | near complete inhibition |  |  | > 70
7 | O=C1CS/C(=N/c2nnc(-c3ccc(F)cc3)s2)N1 [Compound 7, 2-[[5-(4-Fluorophenyl)-1,3,4-thiadiazol-2-yl]imino]-1,3-thiazolidine-4-one] |  |  |  |  | 0.0 | 
8 | O=C1N/C(=N\c2nnc(-c3ccc(F)cc3)s2)S/C1=C\c1c(F)cccc1Cl [Compound 12, 2-[[5-(4-Fluorophenyl)-1,3,4-thiadiazol-2-yl]imino]-5-(2-chloro-6-fluoro-benzylidene)-1,3-thiazolidin-4-one] |  | near complete inhibition | near complete inhibition |  |  | > 70
9 | O=C1N/C(=N\c2nnc(-c3ccc(F)cc3)s2)S/C1=C\c1ccc(Cl)cc1Cl [Compound 14, 2-[[5-(4-Fluorophenyl)-1,3,4-thiadiazol-2-yl]imino]-5-(2,4-dichlorobenzylidene)-1,3-thiazolidin-4-one] |  |  |  | n.i |  | 
10 | O=C1N/C(=N\c2nnc(-c3ccc(F)cc3)s2)S/C1=C\c1c(Cl)cccc1Cl [Compound 15, 2-[[5-(4-Fluorophenyl)-1,3,4-thiadiazol-2-yl]imino]-5-(2,6-dichlorobenzylidene)-1,3-thiazolidin-4-one] |  | near complete inhibition | near complete inhibition |  |  | > 70
11 | O=C1N/C(=N\c2nnc(-c3ccc(Cl)cc3)s2)S/C1=C\c1ccc(F)cc1 [Compound 20, 2-[[5-(4-Chlorophenyl)-1,3,4-thiadiazol-2-yl]imino]-5-(4-fluorobenzylidene)-1,3-thiazolidin-4-one] |  |  |  | no inhibition and n.i |  | 
12 | O=C1N/C(=N\c2nnc(-c3ccc(Cl)cc3)s2)S/C1=C\c1c(F)cccc1Cl [Compound 21, 2-[[5-(4-Chlorophenyl)-1,3,4-thiadiazol-2-yl]imino]-5-(2-chloro-6-fluoro-benzylidene)-1,3-thiazolidin-4-one] |  | n.i. | n.i. | n.i. |  | 0
13 | O=C1N/C(=N\c2nnc(-c3ccc(Cl)cc3)s2)S/C1=C\c1ccccc1Cl [Compound 22, 2-[[5-(4-Chlorophenyl)-1,3,4-thiadiazol-2-yl]imino]-5-(2-chlorobenzylidene)-1,3-thiazolidin-4-one] |  | n.i. | n.i. | n.i. |  | 0
14 | O=C1N/C(=N\c2nnc(-c3ccc(Cl)cc3)s2)S/C1=C\c1ccc(Cl)cc1Cl [Compound 23, 2-[[5-(4-Chlorophenyl)-1,3,4-thiadiazol-2-yl]imino]-5-(2,4-dichlorobenzylidene)-1,3-thiazolidin-4-one] |  | n.i. | n.i. | n.i. |  | 0
15 | O=C1N/C(=N\c2nnc(-c3ccc(Cl)cc3)s2)S/C1=C\c1c(Cl)cccc1Cl [Compound 24, 2-[[5-(4-Chlorophenyl)-1,3,4-thiadiazol-2-yl]imino]-5-(2,6-dichlorobenzylidene)-1,3-thiazolidin-4-one] |  | near complete inhibition | near complete inhibition |  |  | > 70
16 | COc1cccc(OC)c1/C=C1\S/C(=N/c2nnc(-c3ccc(Cl)cc3)s2)NC1=O [Compound 25, 2-[[5-(4-Chlorophenyl)-1,3,4-thiadiazol-2-yl]imino]-5-(2,6-dimethoxy-benzylidene)-1,3-thiazolidin-4-one] |  | near complete inhibition | near complete inhibition |  |  | > 70
